Assay [1] concerns K562. Nature of the assay: Induction of cell cycle arrest in Homo sapiens (human) K562 cells assessed as decrease in G2/M phase cells after 48 hr by PI-staining based flow cytometric analysis. The format is functional. In a few lines: (§1)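 Cells treated 48 h with DMSO solvent controls, washed in cold PBS and fixed in 70% ethanol at −20°C for at least 24 h. Stained 30 min in the dark at room temperature with 50 μg/ml PI and 100 μg/ml RNase in PBS/0.1% Triton X-100. DNA content measured by flow cytometry and phase percentages modelled; mean ± SD, n ≥ 4.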
For orientation: A flow cytometer gives signals particle by particle.

In assay [2] the test system is K562. Nature of the assay: Induction of cell cycle arrest in Homo sapiens (human) K562 cells assessed as cells accumulation of G1/S phase cells after 48 hr by PI-staining based flow cytometric analysis. It is filed as functional. The essentials: as §1
Assay [3] has as its system K562. The assay is described as follows: Induction of cell cycle arrest in Homo sapiens (human) K562 cells assessed as accumulation of G1 phase cells after 48 hr by PI-staining based flow cytometric analysis. The format is functional. The essentials:
as §1

The test system of assay [4] is HL-60. The assay is described as follows: Induction of cell cycle arrest in Homo sapiens (human) HL60 cells assessed as decrease in G2/M phase cells after 48 hr by PI-staining based flow cytometric analysis. The format is functional. In a few lines:
as §1

Assay [5] deals with HL-60. The assay is described as follows: Induction of cell cycle arrest in Homo sapiens (human) HL60 cells assessed as cells accumulation of G1/S phase cells after 48 hr by PI-staining based flow cytometric analysis. It is filed as functional. The essentials:
as §1

The subject of assay [6] is HL-60. Nature of the assay: Induction of cell cycle arrest in Homo sapiens (human) HL60 cells assessed as accumulation of G1 phase cells after 48 hr by PI-staining based flow cytometric analysis. It is filed as functional. The essentials:
as §1

In assay [7] the test system is K562. Nature of the assay: Induction of apoptosis in Homo sapiens (human) K562 cells assessed as mitochondrial membrane depolarization at 10 uM after 48 hr by JC-1 staining based flow cytometric analysis (reference value: 6.1 +/- 0.9%). The format is functional.
For assay [8], the system named is HL-60. The assay is described as follows: Induction of apoptosis in Homo sapiens (human) HL60 cells assessed as mitochondrial membrane depolarization at 5 uM after 48 hr by JC-1 staining based flow cytometric analysis (reference value: 7.7 +/- 2.4%). The format is functional.
Assay [9] deals with K562. Nature of the assay: Induction of apoptosis in Homo sapiens (human) K562 cells from 24 to 48 hr by annexinV/PI-staining based flow cytometric analysis. It is filed as functional, cell-based. In a few lines: (§2)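 Cells seeded at 2.5 × 10^5 cells/ml in RPMI-1640/10% FBS, treated 24 or 48 h, DMSO solvent controls. Rinsed twice in cold PBS and resuspended at 2 × 10^6 cells/ml in binding buffer. Labelled with annexin V-FITC and PI for 15 min at room temperature in the dark. Flow cytometry within 1 h; mean ± SD, n ≥ 4.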

Assay [10] relates to HL-60. Nature of the assay: Induction of apoptosis in Homo sapiens (human) HL60 cells from 24 to 48 hr by annexinV/PI-staining based flow cytometric analysis. The format is functional, cell-based. The essentials: as §2
Assay [11] deals with K562. Nature of the assay: Induction of apoptosis in Homo sapiens (human) K562 cells at 10 to 20 uM by annexinV/PI-staining based flow cytometric analysis. The format is functional, cell-based. As to conditions: TDE = time-dependent effect. The essentials:
as §2

The subject of assay [12] is HL-60. The assay is described as follows: Induction of apoptosis in Homo sapiens (human) HL60 cells at 5 to 8 uM by annexinV/PI-staining based flow cytometric analysis. The format is functional, cell-based. As to conditions: TDE = time-dependent effect. The essentials: as §2
Assay [13] has as its system K562. The assay is described as follows: Induction of apoptosis in Homo sapiens (human) K562 cells assessed as PARP cleavage at 10 uM after 48 hr by FITC conjugated antiPARP-staining based flow cytometric analysis. The format is functional, cell-based. In a few lines:
(§3)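 Cells in RPMI-1640 with 10% heat-inactivated FBS, seeded at 2.5 × 10^5 cells/ml and treated from DMSO solution. Controls got the same solvent volume. Harvested 48 h post-treatment and washed twice in PBS. Stained with FITC anti-PARP antibody specific for the 85 kDa cleaved fragment. Flow cytometry reported fluorescence intensity, with negative (M1) and positive (M2) gates.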

The subject of assay [14] is K562. The assay is described as follows: Induction of cell cycle arrest in Homo sapiens (human) K562 cells assessed as G2/M phase cells at 10 uM after 48 hr by PI-staining based flow cytometric analysis (reference value: 19.1 +/- 3.9%). It is filed as functional. The essentials: as §1
For assay [15], the system named is K562. Nature of the assay: Induction of cell cycle arrest in Homo sapiens (human) K562 cells assessed as S phase cells at 10 uM after 48 hr by PI-staining based flow cytometric analysis (reference value: 43.3 +/- 3.4%). It is filed as functional. The essentials: as §1
Assay [16] has as its system K562. Nature of the assay: Induction of cell cycle arrest in Homo sapiens (human) K562 cells assessed as G1 phase cells at 10 uM after 48 hr by PI-staining based flow cytometric analysis (reference value: 37.6 +/- 3.2 %). The format is functional. The essentials:
as §1

Assay [17] concerns HL-60. Nature of the assay: Induction of apoptosis in Homo sapiens (human) HL60 cells assessed as PARP cleavage at 8 uM after 48 hr by FITC conjugated antiPARP-staining based flow cytometric analysis. The format is functional, cell-based. The essentials:
as §3

Assay [18] has as its system HL-60. Nature of the assay: Induction of apoptosis in Homo sapiens (human) HL60 cells assessed as apoptotic nuclei at 8 uM after 48 hr by DAPI/sulforhodamine 101-stainihng based fluorescence micrscopic analysis. The format is functional, cell-based. In a few lines:
(§4)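 Exponentially growing cells seeded at 2.5 × 10^5 cells/ml, exposed 48 h, DMSO solvent controls. Washed in cold PBS and fixed in 70% ethanol at −20°C for at least 24 h. Stained with 1.0 μg/ml DAPI plus 20 μg/ml sulforhodamine 101. Nuclear morphology scored by fluorescence microscopy.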

Assay [19] concerns HL-60. Nature of the assay: Induction of apoptosis in Homo sapiens (human) HL60 cells assessed as concentrated chromatin at 8 uM after 48 hr by DAPI/sulforhodamine 101-stainihng based fluorescence micrscopic analysis. The format is functional, cell-based. The essentials:
as §4

Assay [20] concerns K562. The assay is described as follows: Induction of cell cycle arrest in Homo sapiens (human) K562 cells assessed as G1 phase cells at 20 uM after 48 hr by PI-staining based flow cytometric analysis (reference value: 37.6 +/- 3.2 %). It is filed as functional. In a few lines:
as §1

The test system of assay [21] is K562. The assay is described as follows: Induction of cell cycle arrest in Homo sapiens (human) K562 cells assessed as G2/M phase cells at 20 uM after 48 hr by PI-staining based flow cytometric analysis (reference value: 19.1 +/- 3.9%). The format is functional. In a few lines:
as §1

The test system of assay [22] is K562. The assay is described as follows: Induction of cell cycle arrest in Homo sapiens (human) K562 cells assessed as S phase cells at 20 uM after 48 hr by PI-staining based flow cytometric analysis (reference value: 43.3 +/- 3.4%). It is filed as functional. The essentials: as §1

Activity calls are given as the source filed them. The calls are words filed in the database; no cut-off is given here.

On to `Br.CCNC(=N)SCc1c(Br)c(Br)c(Br)c(Br)c1Br`, for which the Activity entry in the assay with K562 [1], in the assay with K562 [2], in the assay with K562 [3], in the assay on HL-60 [4], in the assay with HL-60 [5] and in the assay on HL-60 [6] was “Dose-dependent effect” throughout. The Activity in the assay with K562 [7] was 62.2%; in the assay on HL-60 [8] it was 30.1%; in the assay with K562 [9], “Dose-dependent effect”; in the assay with HL-60 [10] it was “Dose-dependent effect”; with K562 [11], “tde”; in the assay on HL-60 [12] it was “tde”.

Consider `Br.C=CCNC(=N)SCc1c(Br)c(Br)c(Br)c(Br)c1Br`, for which the Activity result with K562 [1], in the assay on K562 [2], with K562 [3], in the assay on HL-60 [4], with HL-60 [5] and with HL-60 [6] was “Dose-dependent effect” each time. Besides, the Activity with K562 [7] was 60%; in the assay with HL-60 [8], 12.8%; in the assay with K562 [9], “Dose-dependent effect”; in the assay with HL-60 [10], “Dose-dependent effect”; in the assay on K562 [11] it was “tde”; in the assay on HL-60 [12] it was “tde”.

`Br.N=C(N)SCc1c(Br)c(Br)c(Br)c(Br)c1Br`: the Activity result in the assay with K562 [1], in the assay with K562 [2], in the assay on K562 [3], with HL-60 [4], in the assay on HL-60 [5] and with HL-60 [6] was “Dose-dependent effect” in each case. In addition, the Activity in the assay on K562 [7] is 63.8%; in the assay on HL-60 [8], 21.9%; in the assay with K562 [9] it was “Dose-dependent effect”; in the assay with HL-60 [10], “Dose-dependent effect”; in the assay on K562 [11] it was “tde”; in the assay with HL-60 [12], “tde”.

Regarding `Br.CNC(=N)SCc1c(Br)c(Br)c(Br)c(Br)c1Br`, the Activity result in the assay with K562 [1], in the assay on K562 [2], with K562 [3], in the assay with HL-60 [4], with HL-60 [5] and with HL-60 [6] was “Dose-dependent effect” throughout. The Activity with K562 [7] is 81.8%; in the assay on HL-60 [8], 24.4%; in the assay with K562 [9], “Dose-dependent effect”; in the assay on HL-60 [10], “Dose-dependent effect”; in the assay on K562 [11], “tde”; in the assay on HL-60 [12], “tde”. In addition, in the assay on K562 [13], the outcome was Active.

Regarding `Br.C/N=C(/NC)SCc1c(Br)c(Br)c(Br)c(Br)c1Br`, the Activity in the assay on K562 [14] was 9%; in the assay with K562 [15], 35.5%; in the assay with K562 [16], 55.5%; in the assay on K562 [1] it was “Dose-dependent effect”; in the assay with K562 [2] it was “Dose-dependent effect”; in the assay on K562 [3], “Dose-dependent effect”. The Activity result in the assay on HL-60 [4] was “Dose-dependent effect”; in the assay with HL-60 [5] it was “Dose-dependent effect”; in the assay on HL-60 [6], “Dose-dependent effect”; with K562 [7], 77.7%; with HL-60 [8], 93.1%; with K562 [9] it was “Dose-dependent effect”. The Activity result in the assay with HL-60 [10] is “Dose-dependent effect”; in the assay with K562 [11], “tde”; in the assay with HL-60 [12] it was “tde”; in the assay on K562 [20], 55%; with K562 [21], 2.5%; in the assay with K562 [22] it was 42.5%. The result with HL-60 [17], in the assay on HL-60 [18] and with HL-60 [19] was Active.
